Data from ChEMBL document CHEMBL4393701, “Appendix A. dithioloquinolinethiones as new potential multitargeted antibacterial and antifungal agents: Synthesis, biological evaluation and molecular docking studies” (2019).
In brackets after ≈: the same amount, converted by molar mass.

What was measured:
Enterobacter cloacae [1] = assay: Antibacterial activity against Enterobacter cloacae clinical isolate after 24 hrs by iodonitrotetrazolium chloride dye based microdilution method; type: functional
Summary of the method: (§1)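 Fresh overnight cultures adjusted spectrophotometrically to 1×10^5 CFU/mL, giving 1.0×10^4 CFU per well in tryptic soy broth. Compounds were dissolved in 5% DMSO and tested at 0.001-1.0 mg/ml by serial dilution; 5% DMSO was the negative control. After 24 h at 37 °C, 0.2 mg/mL INT solution was added for 30 min at 37 °C and OD read at 655 nm. MIC is the lowest concentration giving significant growth inhibition versus the positive control. Duplicates, repeated three times.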

Pseudomonas aeruginosa [2] = assay: Antibacterial activity against Pseudomonas aeruginosa ATCC 27853 after 24 hrs by iodonitrotetrazolium chloride dye based microdilution method; type: functional; details: ATCC 27853, 24 h; summary of the method: as §1
Penicillium ochrochloron [3] = assay: Antifungal activity against Penicillium ochrochloron ATCC 9112 after 72 hrs by microdilution technique; type: functional; details: ATCC 9112, 72 h
Summary of the method: (§2)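 Spores were washed off malt agar with 0.85% saline containing 0.1% Tween 80 and adjusted to about 1.0×10^5 per well. Compounds in 5% DMSO were serially diluted (0.001-1.0 mg/ml) in malt broth with inoculum. Plates were shaken at 160 rpm for 72 h at 28 °C. MIC is the lowest concentration without visible growth under a binocular microscope. Three independent experiments in duplicate.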

Aspergillus fumigatus [4] = assay: Fungicidal activity against Aspergillus fumigatus ATCC 1022 incubated for 72 hrs followed by sub-culturing on broth malt medium and measured after 72 hrs; type: functional; details: ATCC 1022, 72 h
Summary of the method: (§3)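 After 72 h exposure in malt broth, 2 µL from test wells was subcultured into wells holding 100 µL broth and incubated a further 72 h at 28 °C. MFC is the lowest concentration with no visible growth, taken as 99.5% kill of the original inoculum. Three independent experiments in duplicate.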

Penicillium cyclopium [5] = assay: Fungicidal activity against Penicillium verrucosum var. cyclopium food isolate incubated for 72 hrs followed by sub-culturing on broth malt medium and measured after 72 hrs; type: functional; summary of the method: as §3
Listeria monocytogenes [6] = assay: Bactericidal activity against Listeria monocytogenes NCTC 7973 incubated for 24 hrs followed by re-plating on tryptic soy broth; type: functional; details: NCTC 7973, 24 h
Summary of the method: (§4)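 Bacteria were grown in tryptic soy broth, 1.0×10^4 CFU per well, with compounds in 5% DMSO at 0.001-1.0 mg/ml for 24 h at 37 °C. Then 10 µL was subcultured into fresh TSB. MBC is the lowest concentration showing no growth after subculture, taken as 99.5% kill of the original inoculum. Duplicates, repeated three times.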

Staphylococcus aureus [7] = assay: Antibacterial activity against Staphylococcus aureus ATCC 6538 after 24 hrs by iodonitrotetrazolium chloride dye based microdilution method; type: functional; details: ATCC 6538, 24 h; summary of the method: as §1
Penicillium ochrochloron [8] = assay: Fungicidal activity against Penicillium ochrochloron ATCC 9112 incubated for 72 hrs followed by sub-culturing on broth malt medium and measured after 72 hrs; type: functional; details: ATCC 9112, 72 h; summary of the method: as §3
[9] = Antifungal activity against Penicillium funiculosum ATCC 36839 after 72 hrs by microdilution technique; type: functional; details: Talaromyces pinophilus, ATCC 36839, 72 h; summary of the method: as §2
[10] = Fungicidal activity against Penicillium funiculosum ATCC 36839 incubated for 72 hrs followed by sub-culturing on broth malt medium and measured after 72 hrs; type: functional; details: Talaromyces pinophilus, ATCC 36839, 72 h; summary of the method: as §3
Aspergillus versicolor [11] = assay: Antifungal activity against Aspergillus versicolor ATCC 11730 after 72 hrs by microdilution method; type: functional; details: ATCC 11730, 72 h; summary of the method: as §2
Listeria monocytogenes [12] = assay: Antibacterial activity against Listeria monocytogenes NCTC 7973 after 24 hrs by iodonitrotetrazolium chloride dye based microdilution method; type: functional; details: NCTC 7973, 24 h; summary of the method: as §1
Salmonella typhimurium [13] = assay: Bactericidal activity against Salmonella typhimurium ATCC 13311 incubated for 24 hrs followed by re-plating on tryptic soy broth; type: functional, Salmonella enterica subsp. enterica serovar Typhimurium; details: Salmonella enterica, ATCC 13311, 24 h; summary of the method: as §4
Aspergillus ochraceus [14] = assay: Fungicidal activity against Aspergillus ochraceus ATCC 12066 incubated for 72 hrs followed by sub-culturing on broth malt medium and measured after 72 hrs; type: functional; details: ATCC 12066, 72 h; summary of the method: as §3
Micrococcus flavus [15] = assay: Bactericidal activity against Micrococcus flavus ATCC 10240 incubated for 24 hrs followed by re-plating on tryptic soy broth; type: functional; details: ATCC 10240, 24 h; summary of the method: as §4
Trichoderma viride [16] = assay: Antifungal activity against Trichoderma viride IAM 5061 after 72 hrs by microdilution technique; type: functional; details: IAM 5061, 72 h; summary of the method: as §2
Pseudomonas aeruginosa [17] = assay: Bactericidal activity against Pseudomonas aeruginosa ATCC 27853 incubated for 24 hrs followed by re-plating on tryptic soy broth; type: functional; details: ATCC 27853, 24 h; summary of the method: as §4
Penicillium cyclopium [18] = assay: Antifungal activity against Penicillium verrucosum var. cyclopium food isolate after 72 hrs by microdilution technique; type: functional; summary of the method: as §2
Staphylococcus aureus [19] = assay: Bactericidal activity against Staphylococcus aureus ATCC 6538 incubated for 24 hrs followed by re-plating on tryptic soy broth; type: functional; details: ATCC 6538, 24 h; summary of the method: as §4
Escherichia coli [20] = assay: Antibacterial activity against Escherichia coli ATCC 35210 after 24 hrs by iodonitrotetrazolium chloride dye based microdilution method; type: functional; details: ATCC 35210, 24 h; summary of the method: as §1
Escherichia coli [21] = assay: Bactericidal activity against Escherichia coli ATCC 35210 incubated for 24 hrs followed by re-plating on tryptic soy broth; type: functional; details: ATCC 35210, 24 h; summary of the method: as §4
Enterobacter cloacae [22] = assay: Bactericidal activity against Enterobacter cloacae incubated for 24 hrs followed by re-plating on tryptic soy broth; type: functional; summary of the method: as §4
Aspergillus niger [23] = assay: Fungicidal activity against Aspergillus niger ATCC 6275 incubated for 72 hrs followed by sub-culturing on broth malt medium and measured after 72 hrs; type: functional; details: ATCC 6275, 72 h; summary of the method: as §3
Micrococcus flavus [24] = assay: Antibacterial activity against Micrococcus flavus ATCC 10240 after 24 hrs by iodonitrotetrazolium chloride dye based microdilution method; type: functional; details: ATCC 10240, 24 h; summary of the method: as §1
Bacillus cereus [25] = assay: Bactericidal activity against Bacillus cereus clinical isolate incubated for 24 hrs followed by re-plating on tryptic soy broth; type: functional; summary of the method: as §4
Aspergillus ochraceus [26] = assay: Antifungal activity against Aspergillus ochraceus ATCC 12066 after 72 hrs by microdilution technique; type: functional; details: ATCC 12066, 72 h; summary of the method: as §2
Salmonella typhimurium [27] = assay: Antibacterial activity against Salmonella typhimurium ATCC 13311 after 24 hrs by iodonitrotetrazolium chloride dye based microdilution method; type: functional, Salmonella enterica subsp. enterica serovar Typhimurium; details: Salmonella enterica, ATCC 13311, 24 h; summary of the method: as §1
Aspergillus versicolor [28] = assay: Fungicidal activity against Aspergillus versicolor ATCC 11730 incubated for 72 hrs followed by sub-culturing on broth malt medium and measured after 72 hrs; type: functional; details: ATCC 11730, 72 h; summary of the method: as §3
Trichoderma viride [29] = assay: Fungicidal activity against Trichoderma viride IAM 5061 incubated for 72 hrs followed by sub-culturing on broth malt medium and measured after 72 hrs; type: functional; details: IAM 5061, 72 h; summary of the method: as §3
Aspergillus fumigatus [30] = assay: Antifungal activity against Aspergillus fumigatus ATCC 1022 after 72 hrs by microdilution technique; type: functional; details: ATCC 1022, 72 h; summary of the method: as §2
Aspergillus niger [31] = assay: Antifungal activity against Aspergillus niger ATCC 6275 after 72 hrs by microdilution technique; type: functional; details: ATCC 6275, 72 h; summary of the method: as §2
Bacillus cereus [32] = assay: Antibacterial activity against Bacillus cereus clinical isolate after 24 hrs by iodonitrotetrazolium chloride dye based microdilution assay; type: functional; summary of the method: as §1

- MIC (Enterobacter cloacae [1]): 64.6 µM (≈ 30 µg/mL)
- MIC (Pseudomonas aeruginosa [2]): 129 µM (≈ 60 µg/mL)
- MIC (Penicillium ochrochloron [3]): 3.23 ×10⁻² mM
- MIC (Staphylococcus aureus [7]): 64.6 µM (≈ 30 µg/mL)
- MIC [9]: 12.9 ×10⁻² mM
- MIC (Aspergillus versicolor [11]): 12.9 ×10⁻² mM
- MIC (Listeria monocytogenes [12]): 258 µM (≈ 120 µg/mL)
- MIC (Trichoderma viride [16]): 1.72 ×10⁻² mM
- MIC (Penicillium cyclopium [18]): 25.8 ×10⁻² mM
- MIC (Escherichia coli [20]): 96.9 µM (≈ 45 µg/mL)
- MIC (Micrococcus flavus [24]): 96.9 µM (≈ 45 µg/mL)
- MIC (Aspergillus ochraceus [26]): 1.72 ×10⁻² mM
- MIC (Salmonella typhimurium [27]): 64.6 µM (≈ 30 µg/mL)
- MIC (Aspergillus fumigatus [30]): 25.8 ×10⁻² mM
- MIC (Aspergillus niger [31]): 25.8 ×10⁻² mM
- MIC (Bacillus cereus [32]): 64.6 µM (≈ 30 µg/mL)
Compound: COc1cc2c3c(c1)-c1c(ssc1=S)C(C)(C)N3C(=O)/C2=C1\SC(=S)NC1=O
- MFC (Aspergillus fumigatus [4]): 51.6 ×10⁻² mM
- MFC (Penicillium cyclopium [5]): 51.6 ×10⁻² mM
- MBC (Listeria monocytogenes [6]): 517 µM (≈ 240 µg/mL)
- MFC (Penicillium ochrochloron [8]): 6.46 ×10⁻² mM
- MFC [10]: 25.8 ×10⁻² mM
- MBC (Salmonella typhimurium [13]): 129 µM (≈ 60 µg/mL)
- MFC (Aspergillus ochraceus [14]): 3.23 ×10⁻² mM
- MBC (Micrococcus flavus [15]): 129 µM (≈ 59.9 µg/mL)
- MBC (Pseudomonas aeruginosa [17]): 258 µM (≈ 120 µg/mL)
- MBC (Staphylococcus aureus [19]): 129 µM (≈ 59.9 µg/mL)
- MBC (Escherichia coli [21]): 129 µM (≈ 59.9 µg/mL)
- MBC (Enterobacter cloacae [22]): 129 µM (≈ 59.9 µg/mL)
- MFC (Aspergillus niger [23]): 51.6 ×10⁻² mM
- MBC (Bacillus cereus [25]): 129 µM (≈ 59.9 µg/mL)
- MFC (Aspergillus versicolor [28]): 25.8 ×10⁻² mM
- MFC (Trichoderma viride [29]): 3.23 ×10⁻² mM
